Results from ChEMBL document CHEMBL2331309, “2,3-Diarylpropenoic acids as selective non-steroidal inhibitors of type-5 17β-hydroxysteroid dehydrogenase (AKR1C3)” (Eur J Med Chem, 2013).
Residue numbers refer to the chain shown, from its start. The source made the active and inactive calls. The rule behind the calls is not given here.

Legend:
[1] = molecular target: T1, Aldo-keto reductase family 1 member C2 (Homo sapiens) (UniProt P52895); test: Inhibition of recombinant AKR1C2 (unknown origin) assessed as decrease in oxidation of 1-acenaphthenol substrate at 100 uM by spectrophotometric analysis
T1 sequence (whole entry): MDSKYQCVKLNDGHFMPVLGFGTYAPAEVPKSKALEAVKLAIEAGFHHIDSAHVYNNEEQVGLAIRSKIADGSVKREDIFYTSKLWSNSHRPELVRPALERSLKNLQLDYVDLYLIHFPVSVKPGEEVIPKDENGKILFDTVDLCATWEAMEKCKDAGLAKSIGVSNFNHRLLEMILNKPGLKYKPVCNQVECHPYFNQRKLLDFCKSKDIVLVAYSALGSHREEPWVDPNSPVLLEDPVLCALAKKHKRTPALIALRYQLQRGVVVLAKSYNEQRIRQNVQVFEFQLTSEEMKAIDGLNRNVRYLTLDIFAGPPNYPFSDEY
Method in brief: (§1)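 Single-point screen at 100 μM compound. Recombinant enzyme oxidizes 1-acenaphthenol with 2.3 mM NAD⁺ in 100 mM phosphate buffer pH 9.0, 0.005% Triton X-114, 5% DMSO. AKR1C1: 30 μM substrate (Km), 0.3 μM enzyme. AKR1C2: 50 μM substrate (Km), 0.2 μM enzyme. NADH formation read at 340 nm from initial velocities. Result given as % inhibition.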

[2] = molecular target: T2, Aldo-keto reductase family 1 member C1 (Homo sapiens) (UniProt Q04828); test: Inhibition of human recombinant AKR1C1 expressed in Escherichia coli assessed as decrease in oxidation of 1-acenaphthenol substrate at 100 uM by spectrophotometric analysis; method in brief: as §1
T2 sequence (whole entry): T1 sequence (whole entry) with V38T, H47R, V54L, S87C, M151V, H170R, L172Q

[3] = molecular target: T3, Aldo-keto reductase family 1 member C3 (Homo sapiens, UniProt P42330); test: Inhibition of recombinant AKR1C3 (unknown origin) assessed as decrease in oxidation of 1-acenaphthenol substrate by spectrophotometric analysis
T3 sequence (P42330 whole entry): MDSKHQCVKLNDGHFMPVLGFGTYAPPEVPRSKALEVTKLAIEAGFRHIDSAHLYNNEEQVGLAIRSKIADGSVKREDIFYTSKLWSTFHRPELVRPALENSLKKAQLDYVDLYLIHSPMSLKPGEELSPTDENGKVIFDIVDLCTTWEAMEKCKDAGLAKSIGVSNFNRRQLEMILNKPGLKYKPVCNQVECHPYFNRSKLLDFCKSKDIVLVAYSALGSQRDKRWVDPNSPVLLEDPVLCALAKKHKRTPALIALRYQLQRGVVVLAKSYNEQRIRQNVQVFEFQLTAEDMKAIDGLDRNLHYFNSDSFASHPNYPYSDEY

[4] = molecular target: T4, Aldo-keto reductase family 1 member C1 (Homo sapiens, UniProt Q04828); test: Inhibition of human recombinant AKR1C1 expressed in Escherichia coli assessed as decrease in oxidation of 1-acenaphthenol substrate by spectrophotometric analysis
T4 sequence (Q04828 whole entry): T1 sequence (whole entry) with V38T, H47R, V54L, S87C, M151V, H170R, L172Q
Method in brief: (§2)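 IC50 measured for compounds giving over 50% inhibition at 100 μM. Assay uses 1-acenaphthenol oxidation with 2.3 mM NAD⁺ in pH 9.0 100 mM phosphate buffer with 0.005% Triton X-114 and 5% DMSO. AKR1C1 runs at 30 μM substrate and 0.3 μM enzyme; AKR1C2 at 50 μM substrate and 0.2 μM enzyme. Initial rates come from NADH at 340 nm. IC50 is read from log[inhibitor] versus % inhibition plots.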

[5] = molecular target: T5, Aldo-keto reductase family 1 member C2 (Homo sapiens, UniProt P52895); test: Inhibition of recombinant AKR1C2 (unknown origin) assessed as decrease in oxidation of 1-acenaphthenol substrate by spectrophotometric analysis; method in brief: as §2
T5 sequence (P52895 whole entry): T1 sequence (whole entry)

| inhibition [1] | inhibition [2] | IC50 [3] [µM] | IC50 [4] [µM] | IC50 [5] [µM] | SMILES |
| --- | --- | --- | --- | --- | --- |
| 18.4% | 3.5% | 23.3 |  |  | CS(=O)(=O)c1ccc(/C(=C\c2ccc(C(F)(F)F)cc2)C(=O)O)cc1 |
| inactive | inactive | 13.6 |  |  | CCc1ccc(/C=C(/C(=O)O)c2ccc(S(C)(=O)=O)cc2)cc1 |
| 13.8% | 6.4% |  |  |  | COc1cc(/C(=C\c2cccc3ccccc23)C(=O)O)cc(OC)c1OC |
| 24.3% | 34.7% | 10.8 |  |  | CS(=O)(=O)c1ccc(/C(=C\c2ccc(Cl)cc2)C(=O)O)cc1 |
| 63.4% | 89.6% | 86.6 | 15.7 | 26.9 | CS(=O)(=O)c1ccc(/C=C(/C(=O)O)c2ccc(Cl)cc2)cc1 |
| 43% | 44.5% | 16.8 |  |  | CS(=O)(=O)c1ccc(/C(=C\c2cccc(Cl)c2)C(=O)O)cc1 |
| 4.3% | 15.1% |  |  |  | COc1ccc(/C=C(/C(=O)O)c2cc(OC)c(OC)c(OC)c2)cc1 |
| 58.3% | 34.8% | 13.6 |  | 74.3 | CS(=O)(=O)c1ccc(/C(=C\c2cccc(Br)c2)C(=O)O)cc1 |
| 10.6% | 5.9% |  |  |  | CC(=O)NS(=O)(=O)c1ccc(/C=C(/C(=O)O)c2ccc(S(C)(=O)=O)cc2)cc1 |
| 0.6% | 6.1% |  |  |  | COc1ccc(/C=C(/C(=O)O)c2cc(OC)c(OC)c(OC)c2)cc1OC |
| 39.6% | 9.7% | 38.7 |  |  | COc1ccc(/C=C(/C(=O)O)c2ccc3ccccc3c2)cc1OC |
| 20.6% | 14.4% | 121 |  |  | COc1ccc(/C=C(/C(=O)O)c2cc(OC)c(OC)c(OC)c2)cc1O |
| 27.3% | 26.3% | 69.8 |  |  | CS(=O)(=O)c1ccc(/C(=C\c2ccccc2)C(=O)O)cc1 |
| 61.4% | 77.6% | 139 | 30.8 | 34.4 | CS(=O)(=O)c1ccc(/C=C(/C(=O)O)c2ccccc2)cc1 |
| inactive | inactive |  |  |  | COc1cc(/C=C(/C(=O)O)c2ccc(S(C)(=O)=O)cc2)cc(OC)c1OC |
| 87.3% | 97.8% |  | 8.7 | 25.2 | CC(=O)NS(=O)(=O)c1ccc(/C=C(/C(=O)O)c2ccccc2)cc1 |
| 19.2% | 28.7% | 4.9 |  |  | CS(=O)(=O)c1ccc(/C(=C\c2ccc(Br)cc2)C(=O)O)cc1 |
| inactive | inactive | 51 |  |  | CS(=O)(=O)c1ccc(/C=C(/C(=O)O)c2ccc(S(C)(=O)=O)cc2)cc1 |
| 9.9% | -5.2% |  |  |  | COc1ccc(/C=C(/C(=O)O)c2cc(OC)c(OC)c(OC)c2)cc1F |
| inactive | inactive |  |  |  | CS(=O)(=O)c1ccc(/C(=C\c2cccc(O)c2)C(=O)O)cc1 |
| 66.4% | 75.9% | 76.7 | 19.3 | 23.1 | CS(=O)(=O)c1ccc(/C=C(/C(=O)O)c2cccc(Cl)c2)cc1 |

| inhibition [1] | inhibition [2] | IC50 [3] [µM] | IC50 [4] [µM] | IC50 [5] [µM] | SMILES |
| --- | --- | --- | --- | --- | --- |
| 27.2% | 46.5% | 33.1 |  |  | CS(=O)(=O)c1ccc(/C(=C\c2ccc(O)c(O)c2)C(=O)O)cc1 |
| 9.2% | 21% | 43.1 |  |  | CS(=O)(=O)c1ccc(/C(=C\c2ccc(F)cc2)C(=O)O)cc1 |
| 57.4% | 64.7% |  |  |  | CSc1ccc(-c2ccc(/C=C(/C(=O)O)c3ccc(S(C)(=O)=O)cc3)cc2)cc1 |
| 1.1% | inactive | 13.4 |  |  | Cc1ccc(/C=C(/C(=O)O)c2ccc(S(C)(=O)=O)cc2)cc1 |
| 14.4% | 43.8% | 5.8 |  |  | CSc1ccc(/C=C(/C(=O)O)c2ccc(S(C)(=O)=O)cc2)cc1 |
| 27% | 40% |  |  |  | COc1cc(/C(=C\c2cccc(OC(C)=O)c2)C(=O)O)cc(OC)c1OC |
| 3.2% | 8% |  |  |  | COc1ccc(/C=C(/C(=O)O)c2cc(OC)c(OC)c(OC)c2)cc1OC(C)=O |
| 59.1% | 87% | 30.2 | 12.3 | 41.2 | CSc1ccc(/C=C(/C(=O)O)c2ccccc2)cc1 |
| 75.2% | 88.1% | 8.3 | 6.6 | 27.3 | CSc1ccc(/C=C(/C(=O)O)c2ccc(Cl)cc2)cc1 |
| inactive | inactive |  |  |  | CS(=O)(=O)c1ccc(/C(=C\c2ccc(O)cc2)C(=O)O)cc1 |
| 24.2% | 45.2% |  |  |  | CS(=O)(=O)c1ccc(/C=C(/C(=O)O)c2ccc3c(c2)OCO3)cc1 |
| 27% | 15.4% | 38.9 |  |  | CS(=O)(=O)c1ccc(/C(=C\c2cccc(F)c2)C(=O)O)cc1 |
| 47.5% | 90.1% |  | 7.9 |  | O=C(O)/C(=C/c1ccccc1)c1ccccc1 |
| 55.9% | 7.8% |  |  | 77 | COc1cc(/C(=C\c2cccc(F)c2)C(=O)O)cc(OC)c1OC |
|  |  | 0.3 | 1.8 | 4.1 | CC(=O)O[C@]1(C(C)=O)CC[C@H]2[C@@H]3C[C@H](C)C4=CC(=O)CC[C@]4(C)[C@H]3CC[C@@]21C [MEDROXYPROGESTERONE ACETATE] |
| 77.8% | 29.4% | 128 |  | 24.2 | COc1ccc(/C=C(/C(=O)O)c2cccc3ccccc23)cc1OC |
| 69.7% | 86.1% |  | 23.3 | 44.6 | CS(=O)(=O)c1ccc(/C=C(/C(=O)O)c2ccc(F)cc2)cc1 |
| 78.3% | 81.7% | 17 | 19.1 | 20.8 | CSc1ccc(/C=C(/C(=O)O)c2cccc(Cl)c2)cc1 |
| 15.9% | 9.6% |  |  |  | COc1cc(/C(=C\c2ccc3ccccc3c2)C(=O)O)cc(OC)c1OC |
| inactive | inactive | 36.9 |  |  | COc1ccc(/C=C(/C(=O)O)c2ccc(S(C)(=O)=O)cc2)cc1 |
